We go through 16 compounds from ChEMBL document CHEMBL2069305, “Discovery and optimization of a series of liver X receptor antagonists” (Bioorg Med Chem Lett, 2012).

A short description of series [1]: Metabolic stability in rat liver microsomes assessed as compound remaining at 1 uM after 30 mins. In kind it is ADME, Microsome. Particulars: read-out: Stability; call rule not given here.
The target in series [2] is T1, Oxysterols receptor LXR-beta (Homo sapiens, UniProt P55055).
T1 sequence (P55055 whole entry): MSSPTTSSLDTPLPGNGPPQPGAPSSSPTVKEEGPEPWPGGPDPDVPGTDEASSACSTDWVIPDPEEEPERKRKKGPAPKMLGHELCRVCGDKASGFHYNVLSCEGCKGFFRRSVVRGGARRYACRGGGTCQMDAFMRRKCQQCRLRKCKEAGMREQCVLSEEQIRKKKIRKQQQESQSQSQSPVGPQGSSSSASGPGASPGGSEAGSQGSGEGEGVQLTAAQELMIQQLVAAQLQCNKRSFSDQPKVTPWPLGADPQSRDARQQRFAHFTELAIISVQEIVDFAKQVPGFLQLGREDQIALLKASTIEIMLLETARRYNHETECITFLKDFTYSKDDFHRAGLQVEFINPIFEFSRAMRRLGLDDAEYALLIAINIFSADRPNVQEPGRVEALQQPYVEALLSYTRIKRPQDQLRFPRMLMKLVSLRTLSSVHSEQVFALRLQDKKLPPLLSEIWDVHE
Nature of the series: Displacement of [3H]N-(4-(1,1,1,3,3,3-hexafluoro-2-hydroxypropan-2-yl)phenyl)-N-methylbenzenesulfonamide from GST-tagged LXRbeta ligand binding domain after 1 hr by scintillation proximity assay.

Series [3] in a line: Oral bioavailability in Sprague-Dawley rat at 5 mg/kg. In kind it is ADME, organism-based. Particulars: in vivo. In a few lines: (§1)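 Male Sprague–Dawley rats given a single oral dose of 5 mg/kg; three animals per study.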
A short description of series [4]: Volume of distribution at steady state in Sprague-Dawley rat at 0.5 mg/kg, iv. It counts as ADME, organism-based. Also noted: dose 0.5 mg/kg, route intravenous. The settings on record: in vivo, read-out: Vdss. In a few lines: (§2)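 Single intravenous dose of 0.5 mg/kg in rats; three animals per study.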
Series [5] can be described thus: Mean residence time in Sprague-Dawley rat at 0.5 mg/kg, iv. It counts as ADME, organism-based. Particulars: in vivo. Also noted: dose 0.5 mg/kg, route intravenous. In a few lines: as §2
Series [6] is described as follows: Clearance in Sprague-Dawley rat at 0.5 mg/kg, iv. It counts as ADME, organism-based. On the set-up: dose 0.5 mg/kg, route intravenous. Particulars: in vivo. In short, it runs like this: as §2
A short description of series [7]: AUC in Sprague-Dawley rat at 5 mg/kg, po. In kind it is ADME, organism-based. Also noted: dose 5 mg/kg, route oral. Particulars: plasma. In a few lines:
as §1

Series [8] concerns HEK293. Nature of the series: Cytotoxicity against human HEK293 cells. It counts as cell-based.
In series [9] the target is T1, Oxysterols receptor LXR-beta. The series is described as follows: Antagonist activity at LXRbeta ligand binding domain expressed in HEK293 cells coexpressing GAL4 assessed as decrease in […]N-(4-(1,1,1,3,3,3-hexafluoro-2-hydroxypropan-2-yl)phenyl)-N-methylbenzenesulfonamide-induced activity after 20 hrs by luciferase reporter gene assay. It counts as cell-based.

Series [10] deals with Liver microsomes. The series is described as follows: Drug metabolism in rat liver microsomes assessed as isobutyl-hydroxylation. In kind it is ADME, Microsome.
Series [11] is described as follows: AUC in Sprague-Dawley rat at 0.5 mg/kg, iv. It counts as ADME, organism-based. On the set-up: dose 0.5 mg/kg, route intravenous. Particulars: plasma. In a few lines:
as §2

For series [12], the system named is Liver microsomes. Nature of the series: Drug metabolism in rat liver microsomes assessed as oxidative cleavage of isobutyl group. It counts as ADME, Microsome.

As to `CC(C)(C)CN(c1ccc(C(O)(C#Cc2ccc(S(C)(=O)=O)cc2)C(F)(F)F)cc1)S(=O)(=O)c1ccccc1` (stereo unspecified), the remaining at 0.5 h, 1 µM in series [1] was 36%.

For the compound `CS(=O)(=O)c1ccc(C#CC(O)(c2ccc(N(CC3CCC3)S(=O)(=O)c3ccccc3)cc2)C(F)(F)F)cc1` (stereo unspecified), the remaining at 0.5 h, 1 µM in [1] was under 5%.

Turning to `CN(c1ccc(C(O)(c2nnn[nH]2)C(F)(F)F)cc1)S(=O)(=O)c1ccccc1` (stereo unspecified), the half-maximal inhibitory concentration (IC50) in [2] was over 10 µM.

For the compound `CN(c1ccc(C(O)C(F)(F)F)cc1)S(=O)(=O)c1ccccc1` (stereo unspecified), the IC50 in series [2] is over 10 µM.

`CN(c1ccc(C(C)(O)C(F)(F)F)cc1)S(=O)(=O)c1ccccc1` (stereo unspecified): in [2], the half-maximal inhibitory concentration (IC50) was over 10 µM.

With `CS(=O)(=O)c1ccc(C#CC(O)(c2ccc(N(CCC(F)(F)F)S(=O)(=O)c3ccccc3)cc2)C(F)(F)F)cc1` (stereo unspecified), in [1], the remaining at 0.5 h, 1 µM was found to be 42%.

With `CC(C)CC#CC(O)(c1ccc(N(C)S(=O)(=O)c2ccccc2)cc1)C(F)(F)F` (stereo unspecified), the half-inhibitory concentration (IC50) in series [2] is over 30 µM.

In turn, `CS(=O)(=O)c1ccc(C#CC(O)(c2ccc(N(CC3CC3)S(=O)(=O)c3ccccc3)cc2)C(F)(F)F)cc1` (stereo unspecified) displayed a bioavailability in series [3] of 31%. In addition, in [1], the remaining at 0.5 h, 1 µM was over 95%. Also, the Vd in [4] came to 2.3 L/kg. This compound also yielded a mean residence time MRT in series [5] of 2.2 h. This compound showed a clearance in [6] of 18.3 mL/min/kg. In series [7], this compound yielded an AUC of 1380 ng·h/mL.

In series [2], `CN(c1ccc(C(O)(Cc2ccccc2)C(F)(F)F)cc1)S(=O)(=O)c1ccccc1` (stereo unspecified) yielded a half-inhibitory concentration (IC50) of over 10 µM.

With `CN(c1ccc(C(O)(c2ncc[nH]2)C(F)(F)F)cc1)S(=O)(=O)c1ccccc1` (stereo unspecified), the IC50 in [2] is over 10 µM.

In series [2], `CN(c1ccc(C(O)(c2nnc[nH]2)C(F)(F)F)cc1)S(=O)(=O)c1ccccc1` (stereo unspecified) registered an IC50 of over 10 µM.

On to `CC(C)CN(c1ccc(C(O)(C#Cc2ccc(S(C)(=O)=O)cc2)C(F)(F)F)cc1)S(=O)(=O)c1cccc(C#N)c1` (stereo unspecified), for which the Activity entry in series [8] was “Non-toxic”.

Take `CC(C)CN(c1ccc(C(O)(C#Cc2ccc(S(=O)(=O)c3ccccc3)cc2)C(F)(F)F)cc1)S(=O)(=O)c1cccc(C#N)c1` (stereo unspecified): the IC50 in series [2] and in series [9] was over 10 µM each time.

With `CS(=O)(=O)c1ccc(C#CC(O)(c2ccc(N(CC3CCCC3)S(=O)(=O)c3ccccc3)cc2)C(F)(F)F)cc1` (stereo unspecified), the remaining at 0.5 h, 1 µM in series [1] was under 5%.

`CC(C)CN(c1ccc(C(O)(C#Cc2ccc(S(C)(=O)=O)cc2)C(F)(F)F)cc1)S(=O)(=O)c1ccccc1` (stereo unspecified): the Drug metabolism entry in [10] and in [12] was “Active” each time. Moreover, the bioavailability in series [3] stood at 9%. Also, the remaining at 0.5 h, 1 µM in [1] was under 5%. Also, the results for the AUC in series [11] and in [7] were 102 ng·h/mL and 86 ng·h/mL, respectively. The Activity result in series [8] is “Non-toxic”. For the same compound, the Vd in series [4] stood at 4.4 L/kg. Further, in series [5], the mean residence time (MRT) was found to be 1.3 h. This compound had a clearance in [6] of 80 mL/min/kg.

`CS(=O)(=O)c1ccc(C#CC(O)(c2ccc(N(CC(F)(F)F)S(=O)(=O)c3ccccc3)cc2)C(F)(F)F)cc1` (stereo unspecified): the remaining at 0.5 h, 1 µM in [1] stood at 85%.
